The values that follow come from ChEMBL document CHEMBL3868630, “Synthesis, anti-proliferative activity, SAR study, and preliminary in vivo toxicity study of substituted N,N'-bis(arylmethyl)benzimidazolium salts against a panel of non-small cell lung cancer cell lines” (Bioorg Med Chem, 2017).

A value given as a limit tells only on which side of the number the result lay.

The solubility is the concentration that dissolves in the medium under given conditions. Read a low solubility as little dissolved substance. Usually GI50 stands for the concentration that inhibits growth by half. By TGI is commonly meant the concentration at which net growth stops. The low end stands for greater sensitivity of the cells, the high end for lower sensitivity of the cells. What is called IC50 is the midpoint of a concentration-inhibition curve. In general, LC50 refers to the concentration that kills 50% of the test population. The low end stands for greater toxicity, the high end for lower toxicity.

A short description of data set [1]: Aqueous solubility of the compound. The class given is physicochemical.
Data set [2] in a line: Cytotoxicity against human NCI-H23 cells assessed as cell growth at 10 uM after 48 hrs by SRB assay relative to control. It counts as functional. Particulars: NCI-H23, 48 h, read-out: Activity. In general terms: The SRB assay estimates cell density from bound dye.
The nature of data set [3]: Growth inhibition of human NCI-H522 cells after 48 hrs by SRB assay. Particulars: NCI-H522, 48 h. The class given is functional.
Data set [4] is described as follows: Cytotoxicity against human NCI-H226 cells assessed as cell growth at 10 uM after 48 hrs by SRB assay relative to control. It counts as functional. Particulars: NCI-H226, 48 h, read-out: Activity.
The nature of data set [5]: Cytotoxicity against human HOP92 cells assessed as cell growth at 10 uM after 48 hrs by SRB assay relative to control. It counts as functional. The conditions noted are these: HOP-92, 48 h, read-out: Activity.
The nature of data set [6]: Cytotoxicity against human HCC827 cells assessed as decrease in cell viability after 72 hrs by MTT assay. The class given is functional, cell-based. Particulars: HCC827, 72 h. The essentials:
(§1)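 Cells kept in RPMI 1640 with 10% FBS at 37 °C, 5% CO2, passaged every 2-3 days; seeded at 5,000-7,000 cells/well and left 24 h. Compounds dissolved in 1% DMSO, diluted in fresh medium to 1, 4, 16 and 32 µM, added in sextuplicate; 72 h exposure. MTT added for 3-4 h, medium removed, DMSO added for 15 min at 37 °C, OD read at 540 nm.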
A general note: Formazan colour is commonly taken as a measure of viable cells.

Data set [7] in a line: Cytotoxicity against human NCI-H460 cells assessed as cell growth at 10 uM after 48 hrs by SRB assay relative to control. It counts as functional. The conditions noted are these: NCI-H460, 48 h, read-out: Activity.
The nature of data set [8]: Cytotoxicity against human NCI-H1975 cells assessed as decrease in cell viability after 72 hrs by MTT assay. The conditions noted are these: NCI-H1975, 72 h. The class given is functional, cell-based. The essentials: as §1
Data set [9] can be described thus: Cytotoxicity against human EKVX cells assessed as cell growth at 10 uM after 48 hrs by SRB assay relative to control. It counts as functional. The conditions noted are these: read-out: Activity.
The nature of data set [10]: Growth inhibition of human A549 cells after 48 hrs by SRB assay. It counts as functional. Particulars: A549, 48 h.
The nature of data set [11]: Growth inhibition of human HOP92 cells after 48 hrs by SRB assay. The class given is functional. Particulars: HOP-92, 48 h.
Data set [12] in a line: Growth inhibition of human NCI-H226 cells after 48 hrs by SRB assay. The class given is functional. Particulars: NCI-H226, 48 h.
Data set [13] in a line: Cytotoxicity against human NCI-H460 cells assessed as decrease in cell viability after 72 hrs by MTT assay. The conditions noted are these: NCI-H460, 72 h. The class given is functional, cell-based. The procedure, abridged:
as §1

Data set [14] is described as follows: Growth inhibition of human NCI-H460 cells after 48 hrs by SRB assay. The class given is functional. The conditions noted are these: NCI-H460, 48 h.
Data set [15] is described as follows: Growth inhibition of human NCI-H322M cells after 48 hrs by SRB assay. It counts as functional.
Data set [16] in a line: Growth inhibition of human EKVX cells after 48 hrs by SRB assay. The class given is functional.
Data set [17] in a line: Cytotoxicity against human HOP62 cells assessed as cell growth at 10 uM after 48 hrs by SRB assay relative to control. The class given is functional. Particulars: HOP-62, 48 h, read-out: Activity.
Data set [18] in a line: Growth inhibition of human NCI-H23 cells after 48 hrs by SRB assay. It counts as functional. Particulars: NCI-H23, 48 h.
Data set [19] can be described thus: Cytotoxicity against human NCI-H522 cells assessed as cell growth at 10 uM after 48 hrs by SRB assay relative to control. It counts as functional. Particulars: NCI-H522, 48 h, read-out: Activity.
Data set [20] is described as follows: Growth inhibition of human HOP62 cells after 48 hrs by SRB assay. The class given is functional. Particulars: HOP-62, 48 h.
Data set [21] is described as follows: Cytotoxicity against human A549 cells assessed as decrease in cell viability after 72 hrs by MTT assay. It counts as functional, cell-based. The conditions noted are these: A549, 72 h. The procedure, abridged:
as §1

The nature of data set [22]: Cytotoxicity against human A549 cells assessed as cell growth at 10 uM after 48 hrs by SRB assay relative to control. It counts as functional. Particulars: A549, 48 h, read-out: Activity.
Data set [23] can be described thus: Cytotoxicity against human NCI-H322M cells assessed as cell growth at 10 uM after 48 hrs by SRB assay relative to control. It counts as functional. Particulars: read-out: Activity.

Consider `CCCCc1n(Cc2ccc3ccccc3c2)c2ccccc2[n+]1Cc1ccc2ccccc2c1.[Br-]`, for which the solubility in [1] is less than 500 µg/mL. Also, the growth at 10 µM is -83.9% in data set [2]; -72.7% in data set [4]; -70.7% in data set [5]; -81.1% in data set [7]; -84.6% in data set [9]; -76.8% in data set [17]. For the same compound, the growth at 10 µM in data set [19] is -77.2%; in [22], -72.3%; in data set [23], -82.2%. Moreover, the GI50 was 289 nM in data set [3]; 1040 nM in data set [10]; 298 nM in data set [11]; 1080 nM in data set [12]; 436 nM in [14]; 1220 nM in data set [15]. Besides, the GI50 in data set [16] was 1170 nM; in data set [18], 371 nM; in [20], 1050 nM. In addition, the TGI in [3] was 1350 nM; in [10] it was 2420 nM; in [11], 1350 nM; in data set [15] it was 2570 nM; in data set [18] it was 1700 nM; in data set [20], 2550 nM. The IC50 in data set [6] is 2000 nM; in [8] it was less than 1000 nM; in data set [13] it was 2000 nM; in [21], 2000 nM.
With `S=c1n(Cc2ccc3ccccc3c2)c2ccccc2n1Cc1ccc2ccccc2c1`, the solubility in data set [1] is less than 500 µg/mL. Besides, the growth at 10 µM in [2] came out at 93.1%; in [4] it was 73.5%; in data set [5], 83.4%; in data set [7] it was 69.8%; in data set [9] it was 93.1%; in [17] it was 81.9%. Further, the growth at 10 µM came to 88.2% in data set [19], 87.6% in [22] and 92.6% in data set [23]. Further, the IC50 in data set [6], in data set [8], in data set [13] and in [21] was more than 30000 nM each time.
As for `[Br-].c1ccc2cc(Cn3c[n+](Cc4ccc5ccccc5c4)c4ccccc43)ccc2c1`, the solubility in data set [1] is less than 500 µg/mL. Further, the growth at 10 µM in data set [2] was -0.74%; in [4], 19.6%; in [5], -27.6%; in [7], -34.2%; in [9], 13.9%; in data set [17], 3.98%. In addition, the growth at 10 µM in data set [19] is -28.8%; in data set [22], 30.9%; in [23], 34.6%. The GI50 in [3] is 1250 nM; in [10], 1870 nM; in data set [11], 192 nM; in data set [12] it was 1460 nM; in [14], 1350 nM; in data set [15], 1490 nM. The GI50 worked out at 1470 nM in [16], 1050 nM in data set [18] and 1540 nM in data set [20]. For the same compound, the TGI in [3] was found to be 2820 nM; in data set [10] it was 3880 nM; in data set [11], 1570 nM; in data set [12], 3250 nM; in data set [14], 2910 nM; in data set [15] it was 2890 nM. In addition, the TGI was 2950 nM in [16], 2510 nM in data set [18] and 2980 nM in [20]. For the same compound, the IC50 in data set [6] was 3000 nM; in [8] it was 3000 nM; in data set [13], 3000 nM; in data set [21] it was 5000 nM. Also, the LC50 in [10] stood at 8010 nM; in [11], 4930 nM.
Turning to `O=c1n(Cc2ccc3ccccc3c2)c2ccccc2n1Cc1ccc2ccccc2c1`, the solubility in data set [1] was less than 500 µg/mL. The growth at 10 µM stood at 77.7% in data set [2]; 83.9% in [4]; 79.9% in [5]; 74.6% in data set [7]; 79.5% in data set [9]; 62.8% in [17]. Also, the growth at 10 µM was determined as 73.4% in [19], 85.2% in data set [22] and 81.6% in data set [23]. The IC50 in [6] was more than 30000 nM; in data set [8], 19000 nM; in data set [13] it was more than 30000 nM; in [21] it was more than 30000 nM.
In the case of `OCCCc1n(Cc2ccc3ccccc3n2)c2ccccc2[n+]1Cc1ccc2ccccc2n1.[Cl-]`, in data set [1], the solubility is less than 500 µg/mL. In addition, the growth at 10 µM in data set [2] came out at 75%; in data set [4], 79.8%; in [5] it was 47.9%; in data set [7] it was 91.8%; in [9], 97.8%; in [17], 87.5%. Also, the growth at 10 µM in data set [19] worked out at 60%; in [22], 93.2%; in data set [23], 91.7%. Further, the IC50 in [6] amounted to 17000 nM; in [8] it was 7000 nM; in data set [13], 11000 nM; in data set [21], 25000 nM.
In the case of `CCCc1n(Cc2ccc3ccccc3c2)c2ccccc2[n+]1Cc1ccc2ccccc2c1.[Br-]`, the solubility in [1] was less than 500 µg/mL. Further, the growth at 10 µM in data set [2] was -12.9%; in data set [4] it was -4.44%; in data set [5] it was -48.1%; in data set [7], -76.1%; in data set [9], -4.84%; in [17], -55.4%. In addition, the growth at 10 µM in data set [19] is -60.1%; in [22], -19.4%; in [23], 4.72%. Besides, the GI50 in data set [3] is 300 nM; in data set [10], 619 nM; in data set [11], 192 nM; in data set [12], 373 nM; in [14], 337 nM; in data set [15], 1040 nM. The GI50 in data set [16] was found to be 653 nM; in data set [18] it was 354 nM; in [20] it was 537 nM. The TGI amounted to 1050 nM in data set [3]; 2040 nM in data set [10]; 911 nM in data set [11]; 1800 nM in data set [12]; 1360 nM in data set [14]; 2310 nM in data set [15]. In addition, the TGI was 2330 nM in [16], 1600 nM in data set [18] and 2030 nM in data set [20]. In addition, the IC50 in data set [6] was less than 1000 nM; in data set [8], less than 1000 nM; in data set [13], 2000 nM; in data set [21], 2000 nM. For the same compound, in data set [10], the LC50 turned out to be 5090 nM.
Compound `Cc1n(Cc2ccc3ccccc3n2)c2ccccc2[n+]1Cc1ccc2ccccc2n1.[Cl-]` displayed a solubility in [1] of 1100 µg/mL. For the same compound, the growth at 10 µM in [2] was determined as 75.8%; in data set [4], 89.6%; in [5], 52%; in data set [7] it was 95.8%; in data set [9] it was 102%; in [17], 82.7%. The results for the growth at 10 µM in data set [19], in data set [22] and in [23] were 56.6%, 87.9% and 94.9%, respectively. Moreover, the half-inhibitory concentration (IC50) in data set [6] was determined as 7000 nM; in [8] it was 2000 nM; in data set [13] it was 3000 nM; in data set [21] it was 9000 nM.
In the case of `COCCc1n(Cc2ccc3ccccc3c2)c2ccccc2[n+]1Cc1ccc2ccccc2c1.[Br-]`, the solubility in data set [1] is less than 500 µg/mL. The growth at 10 µM in data set [2] is -24.3%; in data set [4] it was -7.12%; in [5] it was -53.1%; in data set [7], -65.3%; in [9], 4.7%; in [17], -19.1%. Further, the growth at 10 µM in data set [19] is -54.4%; in data set [22], 4.72%; in [23], 5.25%. Further, the IC50 in data set [6] is 3000 nM; in [8], 2000 nM; in [13] it was 3000 nM; in data set [21] it was 3000 nM.
